An excerpt weighted towards active compounds, which were near 4% of everything screened.
NR3A LBD binder: modulators (binders) of human NR3A ligand-binding domain | actives 2.5% (n = 340,000) | Tm shift relative to glycine control, % at 25 µM | NR3A LBD differential scanning fluorimetry, Tm shift; 0% = protein alone, 100% = glycine-bound protein;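 active = melting temperature shift of at least 10% of the positive control shift, at one fixed dose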
iPSC survival up: enhancers of human iPSC single-cell survival; actives 0.044% (n = 360,000); survival enhancement, % at 20 µM; hiPSC single-cell survival, ATPlite luminescence; 100% = ROCK inhibitor wells, 0% = DMSO; AID 602274; in the data active = survival enhancement above about 18%;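 also: cells exposed to compounds for 16 hours before the ATP read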
Arr AP2 block: blocks beta-arrestin peptide binding to AP2 adaptin. inhibition, % at 10 µM. FITC-arrestin peptide / GST-AP2 beads, flow cytometry; AP2 beta2 appendage carries R879A mutation. actives 0.31% (n = 340,000);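 active = inhibition above a set limit, near 3 SD of compounds lacking own fluorescence, cut at about 54% in these data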;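 also: plate controls were DMSO wells for no effect and 5 µM unlabelled arrestin peptide for full effect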
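System: GST-AP2 R879A glutathione beads | Also added: FITC-arrestin peptide, 50 nM | Times: 12 min plus 1 h, RT | Signal: Bead flow cytometry, FITC channel | Buffer or medium: PBS with 0.05% Tween 20 and 0.1% BSA | Read-out basis: Percent drop in bead-associated FITC signal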
SENP1 FRET inh: blocks the human SENP1 SUMO protease catalytic domain; Q9P0U3; recombinant SENP1 catalytic domain, CyPet-SUMO1-YPet FRET cleavage; inhibition, % at 10 µM; actives 0.21% (n = 360,000); AID 624204;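 active = inhibition at least 30% at 10 µM, raw YFP signal under a set limit, fluorescence ratio 0.5 to 1.5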;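 also: 0% = enzyme with DMSO and 100% = no enzyme wells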
Target sequence (Q9P0U3 419-644 limits assumed): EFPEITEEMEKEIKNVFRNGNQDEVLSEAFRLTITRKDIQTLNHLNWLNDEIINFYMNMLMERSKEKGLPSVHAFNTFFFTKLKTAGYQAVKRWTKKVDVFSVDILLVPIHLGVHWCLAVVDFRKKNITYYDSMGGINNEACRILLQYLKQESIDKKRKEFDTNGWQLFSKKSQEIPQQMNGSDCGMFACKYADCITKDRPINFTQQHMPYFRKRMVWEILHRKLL
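Compound: 10 µM single point, 0.5% DMSO; Test system: hSENP1 catalytic domain, recombinant; Timing: 50 min reaction at room temperature; Technique: FRET, CFP and YFP emission; Control set: no-enzyme wells low, DMSO-plus-enzyme wells high control.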
FAS TE block: inhibitors of human fatty acid synthase thioesterase domain; P49327; recombinant FAS-TE, OMFH fluorogenic substrate, fluorescence endpoint; inhibition, % at 15 µM; actives 0.67% (n = 360,000);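 active = compounds whose normalised, plate-corrected inhibition of enzyme fluorescence in the single-dose primary screen is 50% or more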;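 also: 0% = DMSO with enzyme and 100% = substrate without enzyme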
H9c2 protect: myocardial damage modulation in H9c2 cells | protection from H2O2 cell death, % at 20 µM | actives 0.63% (n = 360,000) | AID 588492 | H9c2 cardiomyocytes, H2O2 injury protection, ATPLite, 2 h;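 active = compounds giving at least 50% protection of heart cells from peroxide-induced death in the single-dose screen, raw or plate-pattern-corrected value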;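 also: 0% = DMSO wells with peroxide and 100% = DMSO wells without peroxide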
The depositor's hits bear a star; nt = no result shown.

SMILES	NR3A LBD binder	iPSC survival up	Arr AP2 block	SENP1 FRET inh	FAS TE block	H9c2 protect
CCOC(=O)c1sc(NC(C)=O)cc1C	-1	2	4	1	4	-1
Cc1cc(N=Cc2cc(Br)ccc2O)no1	0	-2	2	-24	-3	57*
Cc1cccc(C)c1NC(=O)CNC(=O)CNC(=O)c1ccc2ccccc2c1	nt	3	nt	1	-4	3
COc1ccc(C(=O)NC(=S)Nc2ccc(N3CCN(C(C)=O)CC3)cc2)cc1[N+](=O)[O-]	-1	-1	-8	0	6	-2
Cc1cccc(C)c1-n1nnnc1C(c1ccccc1OC(F)(F)F)N1CCN(C/C=C/c2ccccc2)CC1 (configuration not stated)	nt	-2	nt	-1	15	-4
CCOC(=O)C1=CCN(S(=O)(=O)c2ccccc2[N+](=O)[O-])C1c1ccc(C)cc1 (configuration not stated)	nt	0	nt	0	21	5
N#CCC(=O)Nc1ccc(C(=O)OCc2ccccc2Oc2ccccc2)cc1	17*	0	16	-8	28	-9
CCOC(=O)/C=C1\NC(C)(C)Cc2cc(OC)c(OC)cc21	3	-1	12	0	0	-3
COc1cc2c(cc1NC(=S)NC(=O)c1c(OC)cccc1OC)oc1ccccc12	1	-2	-4	-1	42	-9
O=C(CC(C(=O)c1ccccc1)c1ccccc1)c1ccccc1 (configuration not stated)	2	-2	-8	1	26	56*
CC(=O)Nc1cc(-c2cccc(C(=O)N(C)C)c2)cn2c(-c3ccc(C(C)=O)cc3)cnc12	nt	0	nt	-6	0	55*
COCCN(Cc1ccc(C)cc1)C(=O)[C@H]1O[C@@H](n2ccc(=O)[nH]c2=O)[C@H](O)[C@@H]1O	nt	-1	nt	-1	-9	3
NS(=O)(=O)c1ccc(CCNC(=O)C2CCN(S(=O)(=O)c3ccc(Br)s3)CC2)cc1	13*	1	37	2	-1	-6
COC(=O)c1cc(NC(=O)Nc2ccccc2)ccc1Cl	39*	1	-4	0	5	-8
COCCCNC(=O)c1ccccc1SC	13*	4	-10	2	-8	0
COc1ccc2ccccc2c1/C=N/NC(=O)c1nnn(-c2nonc2N)c1C(C)C	13*	0	-9	1	26	20
CC(Oc1ccc(Br)cc1)C(=O)Nc1nc(-c2ccccn2)cs1 (configuration not stated)	-11	0	8	-21	18	49*
Cc1nc2ccccn2c1C(=O)/C=C/c1ccc(F)cc1	13*	-1	22	-1	-3	-2
CCOC(=O)[C@]12CCC=C1N(Cc1cccc3ccccc13)C(=O)[C@H](CC(=O)NCCc1ccccc1OC)C2	nt	0	nt	-3	9	nt
COc1cc(-c2cc(C(=O)Nc3ccc(S(=O)(=O)NCc4ccco4)cc3)c3ccccc3n2)cc(OC)c1OC	-6	3	38	2	26	61*
Cc1cc2nc(C3CCCCC3)c(Cc3ccccc3)n2c(C)c1Br	nt	-1	nt	3	16	-3
COc1cc2c(cc1OC)C(c1ccc(O)cc1)NCC2 (configuration not stated)	-2	0	-2	0	-4	2
COc1ccccc1C(=O)/C=C/c1ccc(N2CCCCC2)c([N+](=O)[O-])c1	-5	-2	33	4	10	-17
Cc1ccc(-n2c(C)cc(C(=O)CN3CCOCC3)c2C)cc1	-3	1	14	-4	0	-5
Cc1c(Cl)cccc1NC(=S)N(CCCN1CCOCC1)Cc1cccs1	17*	0	5	5	12	-2
SMILES	NR3A LBD binder	iPSC survival up	Arr AP2 block	SENP1 FRET inh	FAS TE block	H9c2 protect
c1coc(-c2nnc3sc(-c4cccs4)nn23)c1	3	2	11	-2	-4	53*
Cc1nc(NC(=O)c2cc3c(C)nn(-c4ccccc4)c3s2)sc1C(=O)Nc1ccccc1	-1	-2	16	-70	8	64*
CC(=O)OCc1nc2sc(C)c(C)c2c(=O)[nH]1	-3	-2	12	0	-7	51*
O=c1[nH]c(S)c(/C=C2\C=Nc3ccccc32)s1	34*	0	23	9	-8	15
NC(=S)N/N=C\c1ccc(-c2cccc(Cl)c2Cl)o1	27*	-1	1	-11	5	-6
Cc1ccc(C)c(NC(=O)C(Sc2ncnc3ccccc23)c2ccccc2)c1 (configuration not stated)	1	1	-5	1	-12	55*
C/C(=N\NC(=O)c1cc(-c2cccnc2)nc2ccccc12)c1ccc(O)cc1O	4	-2	29	49*	-2	52*
O=C(CCCN1C(=O)c2cccc3cccc(c23)C1=O)N1CCN(c2ccccc2O)CC1	-11	0	1	-2	11	67*
NN=C1c2ccccc2C(=O)C1C(=O)C(c1ccccc1)c1ccccc1 (configuration not stated)	12*	-2	28	22	10	-1
COC(=O)C1CCN(C(=O)COC(=O)c2oc3ccccc3c2C)CC1	17*	0	-3	2	-11	8
CCCCCCCCN1C(=O)[C@H](CC(=O)N2CCCC2)C[C@@]2(C(=O)OC)CC(C)(C)CC=C12	nt	nt	nt	1	nt	nt
CC(C)C[C@@H]1COc2cccc(N3CCSCC3)c2S(=O)(=O)N1	nt	-1	nt	0	3	nt
Cc1nc(NC(=O)/C=C/c2ccccc2)sc1C(=O)Nc1ccccc1	21*	2	1	0	-2	2
CCOc1ccc(C(CN2CCOCC2)C(C)=O)cc1OC (configuration not stated)	nt	-2	nt	1	0	-8
COc1cc2c(=O)n(Cc3ccco3)c(=O)n(CC(=O)c3ccc(Br)cc3)c2cc1OC	14*	-1	7	-1	21	13
N#Cc1ccc(-c2cccc3nccn23)cc1	nt	2	nt	-18	-5	-1
CC1(C(=O)Nc2ccc(F)cc2F)CCN1C(=O)Cc1ccccc1 (configuration not stated)	nt	-2	nt	-1	-12	2
COc1cc(CNC(=O)Nc2nnc([C@H]3C[C@H](O)[C@@H](CO)O3)s2)cc(OC)c1OC	nt	2	nt	2	-10	10
COc1cccc(C(=O)Nc2cc(C)c3c(=O)oc4ccccc4c3n2)c1	-1	-2	-3	-34	17	90*
CCCCCCCCOC(=O)c1c(CSC(=N)N)n(C)c2cc(Br)c(OC(C)=O)cc12	40*	0	-24	3	-146	-18

Source: PubChem
